ChEMBL document CHEMBL1932943, “Montmorillonite K-10 mediated green synthesis of cyano pyridines: Their evaluation as potential inhibitors of PDE4” (Eur J Med Chem, 2012)

Biological target: 3',5'-cyclic-AMP phosphodiesterase 4B (Homo sapiens) (UniProt Q07343)
Test: Inhibition of recombinant His-tagged PDE4B using cAMP as substrate at 30 uM preincubated for 15 mins before substrate addition measured after 1 hr by luminescence assay
Summary of the method: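 PDE4B cDNA expressed as His-tagged protein in baculovirus-infected Sf9 cells, Ni-NTA purified. 10 ng enzyme preincubated 15 min with compound or DMSO vehicle, then 1 h with 5 µM cAMP, using a PDElight HTS cAMP phosphodiesterase kit. Reaction stopped, detection reagent added for 10 min in the dark, luminescence read. % inhibition = (RLU vehicle − RLU inhibitor)/RLU vehicle × 100.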

Sequence of 3',5'-cyclic-AMP phosphodiesterase 4B (Homo sapiens) (Q07343 whole entry): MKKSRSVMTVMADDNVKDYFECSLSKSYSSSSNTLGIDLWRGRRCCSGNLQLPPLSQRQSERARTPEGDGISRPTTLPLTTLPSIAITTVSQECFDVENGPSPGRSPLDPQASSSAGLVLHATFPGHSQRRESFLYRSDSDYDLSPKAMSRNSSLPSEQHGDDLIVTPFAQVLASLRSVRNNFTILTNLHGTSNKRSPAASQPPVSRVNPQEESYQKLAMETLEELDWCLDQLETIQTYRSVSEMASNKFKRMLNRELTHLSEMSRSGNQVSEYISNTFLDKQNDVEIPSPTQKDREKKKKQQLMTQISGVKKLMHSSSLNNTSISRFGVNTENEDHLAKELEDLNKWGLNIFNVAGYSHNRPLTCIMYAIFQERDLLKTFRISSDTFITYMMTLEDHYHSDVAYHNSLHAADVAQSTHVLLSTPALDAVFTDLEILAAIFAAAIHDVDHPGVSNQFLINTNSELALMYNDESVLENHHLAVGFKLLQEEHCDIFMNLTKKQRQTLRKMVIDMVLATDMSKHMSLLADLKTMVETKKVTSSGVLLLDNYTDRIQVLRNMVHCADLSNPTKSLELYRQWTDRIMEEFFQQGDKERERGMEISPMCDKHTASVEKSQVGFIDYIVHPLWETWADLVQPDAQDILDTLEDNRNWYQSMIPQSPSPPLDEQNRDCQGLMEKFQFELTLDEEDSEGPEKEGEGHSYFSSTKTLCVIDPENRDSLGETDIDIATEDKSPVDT

Row | SMILES | inhibition
1 | COC(=O)c1c(C)nc(OC)c(C#N)c1-c1ccc(F)cc1F | 21.5%
2 | COC(=O)c1c(C)nc(OC)c(C#N)c1-c1ccccc1 | 38.4%
3 | COC(=O)c1c(C)nc(OC)c(C#N)c1-c1c(F)cc(Br)cc1F | 22.4%
4 | COC(=O)c1c(C)nc(OC)c(C#N)c1-c1ccc(F)cc1 | 43.2%
5 | COC(=O)c1c(C)nc(OC)c(C#N)c1-c1ccc(C(F)(F)F)cc1 | 23.5%
6 | COC(=O)c1c(C)nc(OC)c(C#N)c1-c1ccc(Br)cc1 | 44.8%

Second part, the molecule after the results:

Row | inhibition | SMILES
7 | 42.3% | CCOC(=O)c1c(C)nc(OCC)c(C#N)c1-c1ccc(F)cc1
8 | 20.4% | CCOC(=O)c1c(C)nc(OCC)c(C#N)c1-c1ccc(F)cc1F
9 | 65.9% | CCOC(=O)c1c(C)nc(OCC)c(C#N)c1-c1ccc(OC)cc1
10 | 43.7% | CCOC(=O)c1c(C)nc(OCC)c(C#N)c1-c1ccc(Br)cc1
11 | 64.1% | COC(=O)c1c(C)nc(OC)c(C#N)c1-c1ccc(OC)cc1
